# pIC50: −log10 of the molar value.
# Tests used:
# HL-60 = experiment: Cytotoxicity against human HL60 cells by MTT assay; assay type: functional, cell-based
# Procedure, shortened: (§1)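 Cells at 5 × 10^4 cells/mL were preincubated for 24 h, then exposed to compounds in MeOH at various concentrations for 72 h. MTT (5 mg/mL) was added for 4 h, the formazan was dissolved in DMSO, and absorbance was read at 540 nm.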
# MOLT-4 = experiment: Cytotoxicity against human MOLT4 cells by MTT assay; assay type: functional, cell-based; procedure, shortened: as §1
# A549 = experiment: Cytotoxicity against human A549 cells by SRB method; assay type: functional, cell-based
# Procedure, shortened: (§2)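 Cells were plated at 2 × 10^5 cells/mL and treated with test compounds in MeOH over a concentration range for 24 h. They were then fixed with 12% TCA, stained with 0.4% SRB and read at 515 nm. IC50 was taken from the linear portion of log dose–response curves.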
# Bel-7402 = experiment: Cytotoxicity against human BEL-7402 cells by SRB method; assay type: functional, cell-based; procedure, shortened: as §2
# [1] = DPPH radical scavenging activity; assay type: functional
# Procedure, shortened: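 Samples dissolved in MeOH were mixed with methanolic DPPH, shaken and left for 30 min. Absorbance was read at 520 nm and percent inhibition calculated. IC50 is the concentration that scavenges 50% of the DPPH radicals.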
# [2] = biological target: Proto-oncogene tyrosine-protein kinase Src (Homo sapiens) (UniProt P12931); experiment: Inhibition of Src kinase at 10 uM by ELISA
# Proto-oncogene tyrosine-protein kinase Src (Homo sapiens), sequence (P12931 2-536 limits assumed): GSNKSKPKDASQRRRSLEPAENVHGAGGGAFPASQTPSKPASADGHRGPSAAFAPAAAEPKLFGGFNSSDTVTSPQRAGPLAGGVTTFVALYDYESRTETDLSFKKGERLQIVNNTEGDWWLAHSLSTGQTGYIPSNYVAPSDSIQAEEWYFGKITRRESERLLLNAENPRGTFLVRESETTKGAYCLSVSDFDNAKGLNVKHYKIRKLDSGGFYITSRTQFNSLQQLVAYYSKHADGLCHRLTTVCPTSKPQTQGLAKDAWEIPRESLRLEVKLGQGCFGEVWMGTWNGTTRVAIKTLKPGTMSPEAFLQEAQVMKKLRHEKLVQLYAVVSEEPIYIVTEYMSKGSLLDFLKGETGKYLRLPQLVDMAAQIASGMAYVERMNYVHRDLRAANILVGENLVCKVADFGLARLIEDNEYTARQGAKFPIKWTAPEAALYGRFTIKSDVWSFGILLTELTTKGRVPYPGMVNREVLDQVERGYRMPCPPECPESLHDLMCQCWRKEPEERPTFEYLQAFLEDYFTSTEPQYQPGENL
# Procedure, shortened: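 ELISA on plates precoated with 20 µg/mL poly(Glu,Tyr)4:1, using purified kinase and 5 µM ATP in 50 mM HEPES pH 7.4 with MgCl2, MnCl2, Na3VO4 and DTT, for 1 h at 37 °C. Phosphotyrosine was detected with PY99 antibody, then HRP anti-mouse IgG and o-phenylenediamine/H2O2, read at 490 nm. Inhibition was calculated against the 1% DMSO control, in duplicate.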
# [3] = biological target: Vascular endothelial growth factor receptor 2 (Homo sapiens) (UniProt P35968); conditions: at 10 µM
# Vascular endothelial growth factor receptor 2 (Homo sapiens), sequence (P35968 whole entry): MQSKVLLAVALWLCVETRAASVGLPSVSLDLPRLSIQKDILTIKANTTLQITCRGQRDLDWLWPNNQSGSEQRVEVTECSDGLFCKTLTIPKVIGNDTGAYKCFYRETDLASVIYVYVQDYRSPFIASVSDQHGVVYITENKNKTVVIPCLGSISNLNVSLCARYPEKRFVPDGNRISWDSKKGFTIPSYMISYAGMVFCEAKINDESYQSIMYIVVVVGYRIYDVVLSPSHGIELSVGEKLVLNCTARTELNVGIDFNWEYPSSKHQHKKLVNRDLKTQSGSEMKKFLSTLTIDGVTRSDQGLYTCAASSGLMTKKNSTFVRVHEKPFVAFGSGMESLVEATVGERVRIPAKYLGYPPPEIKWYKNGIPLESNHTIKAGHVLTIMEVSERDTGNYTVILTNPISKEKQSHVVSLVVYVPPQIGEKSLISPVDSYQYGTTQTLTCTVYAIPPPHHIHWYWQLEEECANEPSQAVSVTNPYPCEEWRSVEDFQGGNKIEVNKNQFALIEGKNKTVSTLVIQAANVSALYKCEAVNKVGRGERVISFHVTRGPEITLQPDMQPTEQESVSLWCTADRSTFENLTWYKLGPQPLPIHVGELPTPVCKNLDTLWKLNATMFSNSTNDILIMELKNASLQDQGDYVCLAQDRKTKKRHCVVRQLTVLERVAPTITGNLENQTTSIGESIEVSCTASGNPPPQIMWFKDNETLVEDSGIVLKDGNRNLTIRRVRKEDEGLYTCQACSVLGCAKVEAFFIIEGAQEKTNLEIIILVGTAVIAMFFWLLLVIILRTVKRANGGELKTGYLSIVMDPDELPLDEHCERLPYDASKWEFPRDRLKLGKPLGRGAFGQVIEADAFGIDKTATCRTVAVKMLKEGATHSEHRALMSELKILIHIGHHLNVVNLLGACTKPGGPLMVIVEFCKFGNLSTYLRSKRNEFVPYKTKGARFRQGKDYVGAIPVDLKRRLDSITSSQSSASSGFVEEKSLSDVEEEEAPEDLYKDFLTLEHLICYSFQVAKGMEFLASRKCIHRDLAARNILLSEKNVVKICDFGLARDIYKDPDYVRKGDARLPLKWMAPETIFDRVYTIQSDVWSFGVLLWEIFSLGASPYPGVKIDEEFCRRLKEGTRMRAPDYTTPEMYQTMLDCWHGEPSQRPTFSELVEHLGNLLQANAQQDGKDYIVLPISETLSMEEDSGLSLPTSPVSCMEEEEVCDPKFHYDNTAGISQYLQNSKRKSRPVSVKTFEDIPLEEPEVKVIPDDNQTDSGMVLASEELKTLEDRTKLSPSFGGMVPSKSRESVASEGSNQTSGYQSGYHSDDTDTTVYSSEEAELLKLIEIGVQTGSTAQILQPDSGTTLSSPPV
pIC50 [1],inhibition [2] [%],inhibition [3] [%],Structure (SMILES),pIC50 (HL-60),pIC50 (MOLT-4),pIC50 (A549),pIC50 (Bel-7402)
5.21,–,–,OCc1cc(OCc2cc(O)ccc2O)ccc1O,4.26,5.19,5.02,4.23
5.20,–,–,COCc1cc(O)c(Cc2cc(O)ccc2O)cc1O,5.20,5.24,4.47,4.21
5.07,–,–,COCc1cc(O)cc(Cl)c1O,5.17,4.19,4.25,4.24
5.34,–,–,Oc1ccc(O)c(COCc2cc(O)ccc2O)c1,5.26,5.25,4.74,4.24
5.39,35.9,31.8,OCc1cc(O)c(Cc2cc(O)ccc2O)c(Cl)c1O,5.29,5.19,5.24,5.22
5.28,–,–,OCc1c(O)c(Cl)cc(O)c1Cc1cc(O)ccc1O,4.26,4.24,4.86,4.20

# Second part, the compound before the results:
Structure (SMILES),pIC50 [1],inhibition [2] [%],inhibition [3] [%],pIC50 (HL-60),pIC50 (MOLT-4),pIC50 (A549),pIC50 (Bel-7402)
COCc1cc(O)c(Cc2cc(O)c(Cc3cc(O)ccc3O)cc2O)cc1O,5.59,–,–,4.48,5.26,4.63,4.24
OCc1cc(OCc2cc(O)ccc2O)cc(Cl)c1O,5.36,–,–,5.28,5.26,4.84,4.41
COCc1cc(O)ccc1O,5.01,–,–,4.23,4.06,< 4.00,< 4.00
Oc1ccc(O)c(COCc2cc(O)cc(Cl)c2O)c1,5.37,–,–,5.21,5.24,4.74,4.21

# Source: ChEMBL document CHEMBL1144688, “Gentisyl alcohol derivatives from the marine-derived fungus Penicillium terrestre” (J Nat Prod, 2008)
